Here are results for 7 compounds from ChEMBL document CHEMBL4138104, “Indole carboxylic acid esters of melampomagnolide B are potent anticancer agents against both hematological and solid tumor cells” (Eur J Med Chem, 2017).

The EC50 is the midpoint of the concentration-response curve.

The source made the active and inactive calls. The rule behind the calls is not given here.

Type in all cases: functional
One assay is filed under the species Rattus norvegicus. The assay is described as follows: Inhibition of colony formation of rat 9LSF cells at 5 to 20 uM after 48 hrs by colony formation assay. The essentials: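 9L-SF cells were seeded in 60 mm dishes to reach 50% confluence (6.65×10^4 cells/cm²) after 24 h. They were treated 48 h with drug serially diluted from DMSO stock (max 0.05% DMSO), then rinsed, trypsinized, counted and seeded in triplicate flasks for colonies. Lethally irradiated (25 Gy) feeders kept density at 2,000 cells/cm². Survival was normalized to control plating efficiency, with three experiments.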

Assay [1] is described as follows: Cytotoxicity against human M9-ENL1 cells assessed as reduction in cell viability by trypan blue staining-based assay. The essentials: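 M9-ENL1 AML cells (MLL-ENL-transduced human blood cells) plated at 10^6 cells/mL in alpha-MEM with 5% human plasma, 20% FBS, SCF, IL-3, IL-7 and FLT3. Drug diluted from DMSO stock into PBS, final DMSO ≤0.5%. After 24 h exposure, dead cells assessed by trypan blue and by flow cytometry (Annexin V/PI or Annexin V/7-AAD). Viability normalized to vehicle; EC50 from dose-response curves; triplicate.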

Assay [2] is described as follows: Potency index, ratio of melampomagnolide-B EC50 to compound EC50 for human M9-ENL1 cells. The essentials:
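M9-ENL1 AML cells, derived by MLL-ENL transduction of human blood cells, were plated at 10^6 cells/mL in alpha-MEM with 5% human plasma, 20% FBS, SCF, IL-3, IL-7 and FLT3 ligand. Exposure was 24 h. Non-apoptotic (Annexin V/7-AAD double-negative) fraction was normalized to vehicle, in triplicate, to give EC50. PTL and MMB were run as reference controls.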

Consider `O=C(O)c1cc2ccccc2[nH]1`, for which the inhibition entry in the assay filed under Rattus norvegicus was “Active”.

Take `C=C1C(=O)O[C@@H]2[C@H]3O[C@]3(C)CC/C=C(/COC(=O)c3ccc4[nH]ccc4c3)CC[C@@H]12`: the EC50 in assay [1] worked out at 3000 nM. The “Ratio IC50” value in assay [2] is 2 - 20.

As for `C=C1C(=O)O[C@@H]2[C@H]3O[C@]3(C)CC/C=C(/COC(=O)Cc3c[nH]c4ccccc34)CC[C@@H]12`, the EC50 in assay [1] worked out at 4000 nM. For the same compound, in assay [2], the “Ratio IC50” value is recorded as 2 - 20.

In the case of `C=C1C(=O)O[C@@H]2[C@H]3O[C@]3(C)CC/C=C(/COC(=O)Cc3c(C)n(C(=O)c4ccc(Cl)cc4)c4ccc(OC)cc34)CC[C@@H]12`, in assay [1], the EC50 was found to be 2700 nM. The “Ratio IC50” value in assay [2] was 2 - 20.

For the compound `C=C1C(=O)O[C@@H]2[C@H]3O[C@]3(C)CC/C=C(/COC(=O)c3sc4ccccc4c3Cl)CC[C@@H]12`, the EC50 in assay [1] worked out at 2100 nM. Further, in assay [2], the “Ratio IC50” value was 2 - 20.

Take `C=C1C(=O)O[C@H]2[C@H]1CC/C(CO)=C\CC[C@@]1(C)O[C@@H]21`: the inhibition result in the assay listed under Rattus norvegicus was “Active”.

With `C=C1C(=O)O[C@@H]2[C@H]3O[C@]3(C)CC/C=C(/COC(=O)c3ccc4cc[nH]c4c3)CC[C@@H]12`, the EC50 in assay [1] stood at 2500 nM. Besides, the “Ratio IC50” value in assay [2] was 2 - 20.
